Test results reported in ChEMBL document CHEMBL1629488, “Synthesis and biological evaluation of 2-(3',4',5'-trimethoxybenzoyl)-3-aryl/arylaminobenzo[b]thiophene derivatives as a novel class of antiproliferative agents” (Eur J Med Chem, 2010).
Active and inactive are the calls of the source. No cut-off for these calls is given here.

How the values were obtained:
Jurkat [1] = test: Antiproliferative activity against human Jurkat cells after 72 hrs by MTT assay; type: functional, cell-based
HeLa [2] = test: Induction of apoptosis in human HeLa cells assessed as early apoptotic cells at 2.5 uM after 24 hrs using FITC-conjugated annexin V and propidium iodide staining by flow cytometry assay (RVb = 1.5 %); type: functional
HeLa [3] = test: Induction of apoptosis in human HeLa cells assessed as increase of Bax protein expression up to 2.5 uM after 24 to 48 hrs by Western blot analysis; type: functional, cell-based
Summary of the method: (§1)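 Treated cells washed twice in ice-cold PBS, lysed 30 min on ice, lysate cleared at 15000×g, 4 °C, 10 min; protein by BCA. 20 μg per lane on SDS-PAGE (7.5–15%), PVDF transfer, overnight block at 4 °C; primary antibodies 2 h at room temperature, peroxidase secondaries 60 min, ECL detection; β-actin loading control.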

HeLa [4] = test: Induction of apoptosis in human HeLa cells assessed as viable cells at 0.62 uM after 24 hrs using FITC-conjugated annexin V and propidium iodide staining by flow cytometry assay (RVb = 94.7 %); type: functional; settings: read-out: Activity
Jurkat [5] = test: Cell cycle arrest in human Jurkat cells assessed as accumulation at G2/M phase after 24 hrs using propidium iodide staining by flow cytometry; type: functional, cell-based
Summary of the method: (§2)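 Exponentially growing cells (5 × 10^5) exposed to graded compound levels, 0.312 to 5 μM, for 24 or 48 h; collected, fixed in ice-cold 70% ethanol, treated with lysis buffer containing RNase A and 0.1% Triton X-100, stained with propidium iodide; DNA content read by flow cytometry. Mean ± SEM of two independent experiments.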

HeLa [6] = test: Induction of apoptosis in human HeLa cells assessed as ROS production after 24 to 48 hrs using H2-DCFDA staining by flow cytometry; type: functional, cell-based
Summary of the method: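 ROS probe: after 24 or 48 h exposure, HeLa cells resuspended in HBSS with 0.1 μM H2DCFDA, incubated 30 min at 37 °C, spun and resuspended in HBSS; fluorescence recorded by flow cytometry, excitation 488 nm, emission 530 nm.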

HeLa [7] = test: Induction of apoptosis in human HeLa cells assessed as loss of mitochondrial membrane potential after 24 to 48 hrs using Rho123 staining by flow cytometry; type: functional, cell-based
Summary of the method: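 After 24 or 48 h exposure, HeLa cells were pelleted, resuspended in HBSS with 0.1 μM rhodamine 123, held 20 min at 37 °C, spun and resuspended in HBSS; fluorescence read by flow cytometry. Mean ± S.E.M. of 3 independent experiments.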

K562 = test: Antiproliferative activity against human K562 cells after 72 hrs by MTT assay; type: functional, cell-based; settings: K562, 72 h
HeLa [8] = test: Induction of apoptosis in human HeLa cells assessed as caspase-3-mediated cleavage of PARP at 0.625 to 2.5 uM; type: functional, cell-based; settings: TDE = time-dependent effect; summary of the method: as §1
HeLa [9] = test: Induction of apoptosis in human HeLa cells assessed as necrotic cells at 1.25 uM after 24 hrs using FITC-conjugated annexin V and propidium iodide staining by flow cytometry assay (RVb = 1.9 %); type: functional
HeLa [10] = test: Antiproliferative activity against human HeLa cells assessed as cell viability after 72 hrs by MTT assay; type: functional, cell-based
Summary of the method: (§3)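 A549 and HeLa cells grown in DMEM with 10% FBS and penicillin/streptomycin. Plated at 8 × 10^3 cells/well and held 18 h at 37 °C in 5% CO2. Medium replaced with compound in complete medium at varied concentrations for 72 h at 37 °C, then MTT read.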

[11] = Inhibition of tubulin polymerization after 20 mins by turbidimetry
A549 = test: Antiproliferative activity against human A549 cells after 72 hrs by MTT assay; type: functional, cell-based; settings: A549, 72 h; summary of the method: as §3
Jurkat [12] = test: Cell cycle arrest in human Jurkat cells assessed as hypodiploid peak at sub-G1 phase at 0.312 to 5 uM uM after 48 hrs using propidium iodide staining by flow cytometry; type: functional, cell-based; summary of the method: as §2
HeLa [13] = test: Induction of apoptosis in human HeLa cells assessed as early apoptotic cells at 1.25 uM after 24 hrs using FITC-conjugated annexin V and propidium iodide staining by flow cytometry assay (RVb = 1.5 %); type: functional
HeLa [14] = test: Induction of apoptosis in human HeLa cells assessed as late apoptotic cells at 2.5 uM after 24 hrs using FITC-conjugated annexin V and propidium iodide staining by flow cytometry assay (RVb = 1.9 %); type: functional
HeLa [15] = test: Induction of apoptosis in human HeLa cells assessed as caspase-3-mediated cleavage of PARP after 24 hrs by Western blot analysis; type: functional, cell-based; summary of the method: as §1
HeLa [16] = test: Induction of apoptosis in human HeLa cells assessed as late apoptotic cells at 5 uM after 24 hrs using FITC-conjugated annexin V and propidium iodide staining by flow cytometry assay (RVb = 1.9 %); type: functional
HeLa [17] = test: Cell cycle arrest in human HeLa cells assessed as reduction of cells at S phase at 1.25 uM after 24 hrs using propidium iodide staining by flow cytometry; type: functional, cell-based; summary of the method: as §2
Jurkat [18] = test: Cell cycle arrest in human Jurkat cells assessed as accumulation at S phase at 1.25 uM after 24 hrs using propidium iodide staining by flow cytometry relative to control; type: functional; summary of the method: as §2
HeLa [19] = test: Induction of apoptosis in human HeLa cells assessed as viable cells at 1.25 uM after 24 hrs using FITC-conjugated annexin V and propidium iodide staining by flow cytometry assay (RVb = 94.7 %); type: functional; settings: read-out: Activity
HeLa [20] = test: Induction of apoptosis in human HeLa cells assessed as viable cells at 5 uM after 24 hrs using FITC-conjugated annexin V and propidium iodide staining by flow cytometry assay (RVb = 94.7 %); type: functional; settings: read-out: Activity
HeLa [21] = test: Induction of apoptosis in human HeLa cells assessed as viable cells at 2.5 uM after 24 hrs using FITC-conjugated annexin V and propidium iodide staining by flow cytometry assay (RVb = 94.7 %); type: functional; settings: read-out: Activity
HeLa [22] = test: Induction of apoptosis in human HeLa cells assessed as necrotic cells at 0.62 uM after 24 hrs using FITC-conjugated annexin V and propidium iodide staining by flow cytometry assay (RVb = 1.9 %); type: functional
HeLa [23] = test: Induction of apoptosis in human HeLa cells assessed as necrotic cells at 5 uM after 24 hrs using FITC-conjugated annexin V and propidium iodide staining by flow cytometry assay (RVb = 1.9 %); type: functional
HeLa [24] = test: Induction of apoptosis in human HeLa cells assessed as caspase-3-mediated cleavage of PARP after 48 hrs by Western blot analysis; type: functional, cell-based; summary of the method: as §1
HL-60 = test: Antiproliferative activity against human HL60 cells after 72 hrs by MTT assay; type: functional, cell-based; settings: HL-60, 72 h
HeLa [25] = test: Upregulation of cdc25c protein expression in human HeLa cells at 0.6 to 2.5 uM after 24 to 48 hrs by Western blot analysis; type: functional, cell-based; summary of the method: as §1
HeLa [26] = test: Induction of apoptosis in human HeLa cells assessed as late apoptotic cells at 1.25 uM after 24 hrs using FITC-conjugated annexin V and propidium iodide staining by flow cytometry assay (RVb = 1.9 %); type: functional
HeLa [27] = test: Induction of apoptosis in human HeLa cells assessed as early apoptotic cells at 0.62 uM after 24 hrs using FITC-conjugated annexin V and propidium iodide staining by flow cytometry assay (RVb = 1.5 %); type: functional
HeLa [28] = test: Induction of apoptosis in human HeLa cells assessed as early apoptotic cells at 5 uM after 24 hrs using FITC-conjugated annexin V and propidium iodide staining by flow cytometry assay (RVb = 1.5 %); type: functional

IC50 (Jurkat [1]): 300 nM | IC50 (K562): 200 nM | IC50 (HeLa [10]): 700 nM | IC50 [11]: 7.2 µM | IC50 (A549): 1400 nM | IC50 (HL-60): 500 nM
SMILES: CCOc1ccc(Nc2c(C(=O)c3cc(OC)c(OC)c(OC)c3)sc3ccccc23)cc1
Activity (HeLa [2]): 6.4% | Activity (HeLa [3]): inactive | viability at 0.62 µM (HeLa [4]): 64.9% | Activity (Jurkat [5]): Dose-dependent effect | Activity (HeLa [6]): Active | Activity (HeLa [7]): Dose-dependent effect | Activity (HeLa [8]): tde | Activity (HeLa [9]): 13.4% | Activity (Jurkat [12]): Active | Activity (HeLa [13]): 6.8% | Activity (HeLa [14]): 24.9% | Activity (HeLa [15]): Active | Activity (HeLa [16]): 25.4% | Activity (HeLa [17]): Active | Activity (Jurkat [18]): 18% | viability at 1.25 µM (HeLa [19]): 63.7% | viability at 5 µM (HeLa [20]): 49.9% | viability at 2.5 µM (HeLa [21]): 49.4% | Activity (HeLa [22]): 15.5% | Activity (HeLa [23]): 17.4% | Activity (HeLa [24]): Active | Activity (HeLa [25]): Active | Activity (HeLa [26]): 16% | Activity (HeLa [27]): 5.2% | Activity (HeLa [28]): 7.2%
